Experimental data published in ChEMBL document CHEMBL1140861, “Short antisense oligonucleotides with novel 2'-4' conformationaly restricted nucleoside analogues show improved potency without increased toxicity in animals” (J Med Chem, 2009).
Blank lines part the entries; values can stand above or below the compound they belong to. Active and inactive are the calls of the source. No cut-off for these calls is given here.

Tests used:
Homo sapiens = assay: Decrease in low density lipoprotein cholesterol level in normal human at 50 to 400 […] by standard enzyme-based colorimetric assay; format: functional, organism-based; design: scale not given: the % may be the effect or the level left
Mus musculus [1] = assay: Hepatotoxicity in BALB/c mouse assessed as increase in liver ALT level at 35 mg/kg, ip after 72 hrs; format: toxicity, organism-based; design: dose 35 mg/kg, route intraperitoneal; settings: in vivo
Method in brief: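 Single ip injection of 35 mg/kg ASO into male Balb/c mice, 6 weeks old, n = 4 per group, saline control; sacrificed 72 h after dosing and ALT recorded; ANOVA with Tukey's post hoc test.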

bEND = assay: Reduction in mouse PTEN mRNA level expressed in mouse bEND cells; format: functional, cell-based
Method in brief: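 bEND mouse brain endothelial cells transfected with ASO using lipofectin; PTEN mRNA reduction measured over a dose range; IC50 taken from dose-response curves.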

Mus musculus [2] = assay: Toxicity in BALB/c mouse assessed as reduction in body weight at 15 mg/kg, ip administered twice a week for 3 weeks measured after 72 hrs of last dose; format: organism-based; design: dose 15 mg/kg, route intraperitoneal; settings: in vivo
Method in brief: (§1)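 Male Balb/c mice, 6 weeks old, dosed ip twice weekly for 3 weeks at 0.5, 1.5, 4.7 and 15 mg/kg (two ASOs) or 0.7, 2.3, 7.2 and 23 mg/kg (MOE control); sacrificed 72 h after last dose; ALT, liver PTEN mRNA, liver and spleen weights and body weight gain assessed; ED50 derived; errors as sd.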

Mus musculus [3] = assay: Hepatotoxicity in BALB/c mouse assessed as increase in liver ALT level at 0.5 mg/kg, ip administered twice a week for 3 weeks measured after 72 hrs of last dose; format: toxicity, organism-based; design: dose 0.5 mg/kg, route intraperitoneal; settings: in vivo; method in brief: as §1
Mus musculus [4] = assay: Toxicity in BALB/c mouse assessed as reduction in body weight at 4.7 mg/kg, ip administered twice a week for 3 weeks measured after 72 hrs of last dose; format: organism-based; design: dose 4.7 mg/kg, route intraperitoneal; settings: in vivo; method in brief: as §1
Mus musculus [5] = assay: Hepatotoxicity in BALB/c mouse assessed as increase in liver ALT level at 15 mg/kg, ip administered twice a week for 3 weeks measured after 72 hrs of last dose; format: toxicity, organism-based; design: dose 15 mg/kg, route intraperitoneal; settings: in vivo; method in brief: as §1
Mus musculus [6] = assay: Hepatotoxicity in BALB/c mouse assessed as increase in liver ALT level at 1.5 mg/kg, ip administered twice a week for 3 weeks measured after 72 hrs of last dose; format: toxicity, organism-based; design: dose 1.5 mg/kg, route intraperitoneal; settings: in vivo; method in brief: as §1
Mus musculus [7] = assay: Hepatotoxicity in BALB/c mouse assessed as increase in liver ALT level at 4.7 mg/kg, ip administered twice a week for 3 weeks measured after 72 hrs of last dose; format: toxicity, organism-based; design: dose 4.7 mg/kg, route intraperitoneal; settings: in vivo; method in brief: as §1
Mus musculus [8] = assay: Metabolic stability in BALB/c mouse liver assessed as antisense oligonucleotide level at 18 mg/kg; format: ADME, organism-based; design: dose 18 mg/kg; settings: in vivo
Mus musculus [9] = assay: Reduction of PTEN mRNA level in ip dosed BALB/c mouse liver after 72 hrs; format: functional
Mus musculus [10] = assay: Reduction of PTEN level in ip dosed BALB/c mouse liver at 37 mg/kg by Western blot analysis; format: functional, organism-based; design: dose 37 mg/kg
Mus musculus [11] = assay: Toxicity in BALB/c mouse assessed as reduction in body weight at 0.5 mg/kg, ip administered twice a week for 3 weeks measured after 72 hrs of last dose; format: organism-based; design: dose 0.5 mg/kg, route intraperitoneal; settings: in vivo; method in brief: as §1
Mus musculus [12] = species on record: Mus musculus; assay: Binding affinity to mouse PTEN mRNA assessed as melting temperature
Method in brief: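 Tm of ASO–RNA duplex, i.e. melting temperature of the ASO hybridised to its complementary RNA.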

Mus musculus [13] = assay: Toxicity in BALB/c mouse assessed as reduction in body weight at 1.5 mg/kg, ip administered twice a week for 3 weeks measured after 72 hrs of last dose; format: organism-based; design: dose 1.5 mg/kg, route intraperitoneal; settings: in vivo; method in brief: as §1

SMILES: COCCO[C@@H]1[C@H](SP(=O)(O)OC[C@H]2O[C@@H](n3cc(C)c(=O)[nH]c3=O)[C@H](OCCOC)[C@@H]2SP(=O)(O)OC[C@H]2O[C@@H](n3cc(C)c(N)nc3=O)[C@H](OCCOC)[C@@H]2SP(=O)(O)OC[C@H]2O[C@@H](n3cnc4c(N)ncnc43)C[C@@H]2SP(=O)(O)OC[C@H]2O[C@@H](n3cnc4c(=O)[nH]c(N)nc43)C[C@@H]2SP(=O)(O)OC[C@H]2O[C@@H](n3cc(C)c(=O)[nH]c3=O)C[C@@H]2SP(=O)(O)OC[C@H]2O[C@@H](n3cc(C)c(N)nc3=O)C[C@@H]2SP(=O)(O)OC[C@H]2O[C@@H](n3cc(C)c(=O)[nH]c3=O)C[C@@H]2SP(=O)(O)OC[C@H]2O[C@@H](n3cnc4c(=O)[nH]c(N)nc43)C[C@@H]2SP(=O)(O)OC[C@H]2O[C@@H](n3cc(C)c(N)nc3=O)C[C@@H]2SP(=O)(O)OC[C@H]2O[C@@H](n3cc(C)c(=O)[nH]c3=O)C[C@@H]2SP(=O)(O)OC[C@H]2O[C@@H](n3cc(C)c(=O)[nH]c3=O)C[C@@H]2SP(=O)(O)OC[C@H]2O[C@@H](n3cc(C)c(N)nc3=O)C[C@@H]2SP(=O)(O)OC[C@H]2O[C@@H](n3cnc4c(=O)[nH]c(N)nc43)[C@H](OCCOC)[C@@H]2SP(=O)(O)OC[C@@H]2O[C@H](n3cc(C)c(N)nc3=O)[C@@H](OCCOC)[C@H]2SP(=O)(O)OC[C@@H]2O[C@H](n3cnc4c(N)ncnc43)[C@@H](OCCOC)[C@H]2SP(=O)(O)OC[C@@H]2O[C@H](n3cc(C)c(N)nc3=O)[C@@H](OCCOC)[C@H]2SP(=O)(O)OC[C@@H]2O[C@H](n3cc(C)c(N)nc3=O)[C@@H](OCCOC)[C@H]2O)[C@@H](COP(=O)(O)S[C@H]2[C@@H](OCCOC)[C@H](n3cc(C)c(N)nc3=O)O[C@@H]2COP(=O)(O)S[C@H]2[C@@H](OCCOC)[C@H](n3cnc4c(=O)[nH]c(N)nc43)O[C@@H]2CO)O[C@H]1n1cc(C)c(N)nc1=O
Activity (Homo sapiens): 6%

SMILES: COC[C@@H]1O[C@H]2[C@H](n3ccc(=O)[nH]c3=O)O[C@]1(COP(O)(=S)O[C@@H]1[C@H]3O[C@H](COC)[C@]1(COP(O)(=S)OC[C@H]1O[C@@H](n4cnc5c(N)ncnc54)[C@H](O)[C@@H]1OP(O)(=S)OC[C@H]1O[C@@H](n4cc(C)c(=O)[nH]c4=O)[C@H](O)[C@@H]1OP(O)(=S)OC[C@H]1O[C@@H](n4cnc5c(=O)[nH]c(N)nc54)[C@H](O)[C@@H]1OP(O)(=S)OC[C@H]1O[C@@H](n4cnc5c(=O)[nH]c(N)nc54)[C@H](O)[C@@H]1OP(O)(=S)OC[C@H]1O[C@@H](n4ccc(N)nc4=O)[C@H](O)[C@@H]1OP(O)(=S)OC[C@H]1O[C@@H](n4cc(C)c(=O)[nH]c4=O)[C@H](O)[C@@H]1OP(O)(=S)OC[C@H]1O[C@@H](n4cnc5c(=O)[nH]c(N)nc54)[C@H](O)[C@@H]1OP(O)(=S)OC[C@H]1O[C@@H](n4ccc(N)nc4=O)[C@H](O)[C@@H]1OP(O)(=S)OC[C@H]1O[C@@H](n4cnc5c(N)ncnc54)[C@H](O)[C@@H]1OP(O)(=S)OC[C@H]1O[C@@H](n4cnc5c(=O)[nH]c(N)nc54)[C@H](O)[C@@H]1OP(O)(=S)OC[C@]14O[C@@H](n5ccc(N)nc5=O)[C@H](O[C@H]1COC)[C@@H]4OP(O)(=S)OC[C@]14O[C@@H](n5ccc(=O)[nH]c5=O)[C@H](O[C@H]1COC)[C@@H]4O)O[C@H]3n1ccc(N)nc1=O)[C@H]2O (stereo partly specified)
Activity (Mus musculus [1]): Non-toxic

SMILES: COC[C@H]1O[C@H]2[C@H](n3ccc(=O)[nH]c3=O)O[C@]1(COP(O)(=S)O[C@H]1[C@H]3O[C@H](COC)[C@]1(COP(O)(=S)OC[C@H]1O[C@@H](n4cnc5c(N)ncnc54)[C@H](O)[C@@H]1OP(O)(=S)OC[C@H]1O[C@@H](n4cc(C)c(=O)[nH]c4=O)[C@H](O)[C@@H]1OP(O)(=S)OC[C@H]1O[C@@H](n4cnc5c(=O)[nH]c(N)nc54)[C@H](O)[C@@H]1OP(O)(=S)OC[C@H]1O[C@@H](n4cnc5c(=O)[nH]c(N)nc54)[C@H](O)[C@@H]1OP(O)(=S)OC[C@H]1O[C@@H](n4ccc(N)nc4=O)[C@H](O)[C@@H]1OP(O)(=S)OC[C@H]1O[C@@H](n4cc(C)c(=O)[nH]c4=O)[C@H](O)[C@@H]1OP(O)(=S)OC[C@H]1O[C@@H](n4cnc5c(=O)[nH]c(N)nc54)[C@H](O)[C@@H]1OP(O)(=S)OC[C@H]1O[C@@H](n4ccc(N)nc4=O)[C@H](O)[C@@H]1OP(O)(=S)OC[C@H]1O[C@@H](n4cnc5c(N)ncnc54)[C@H](O)[C@@H]1OP(O)(=S)OC[C@H]1O[C@@H](n4cnc5c(=O)[nH]c(N)nc54)[C@H](O)[C@@H]1OP(O)(=S)OC[C@]14O[C@@H](n5ccc(N)nc5=O)[C@H](O[C@@H]1COC)[C@@H]4OP(O)(=S)OC[C@]14O[C@@H](n5ccc(=O)[nH]c5=O)[C@H](O[C@@H]1COC)[C@@H]4O)O[C@H]3n1ccc(N)nc1=O)[C@H]2O (stereo partly specified)
Activity (Mus musculus [1]): Non-toxic

IC50 (bEND): 10.3 nM | Stability (Mus musculus [8]): 25 µg/g | Tm (Mus musculus [12]): 58.9 °C
SMILES: Cc1cn([C@@H]2O[C@@]3(COP(O)(=S)O[C@H]4[C@H]5O[C@H](C)[C@]4(COP(O)(=S)O[C@H]4C[C@H](n6cc(C)c(=O)[nH]c6=O)O[C@@H]4COP(O)(=S)O[C@H]4[C@@H](O)[C@H](n6cnc7c6N=CNC7N)O[C@@H]4COP(O)(=S)O[C@H]4[C@@H](O)[C@H](n6cnc7c(=O)[nH]c(N)nc76)O[C@@H]4COP(O)(=S)O[C@H]4[C@@H](O)[C@H](n6ccc(N)nc6=O)O[C@@H]4COP(O)(=S)O[C@H]4[C@@H](O)[C@H](n6cnc7c(N)ncnc76)O[C@@H]4COP(O)(=S)O[C@H]4[C@@H](O)[C@H](n6ccc(N)nc6=O)O[C@@H]4COP(O)(=S)O[C@H]4[C@@H](O)[C@H](n6cc(C)c(=O)[nH]c6=O)O[C@@H]4COP(O)(=S)O[C@H]4[C@@H](O)[C@H](n6cnc7c(=O)[nH]c(N)nc76)O[C@@H]4COP(O)(=S)O[C@H]4[C@@H](O)[C@H](n6cnc7c(=O)[nH]c(N)nc76)O[C@@H]4COP(O)(=S)O[C@H]4[C@@H](O)[C@H](n6ccc(N)nc6=O)O[C@@H]4COP(O)(=S)O[C@H]4[C@H]6O[C@H](C)[C@]4(COP(O)(=S)O[C@H]4[C@H]7O[C@H](C)[C@]4(CO)O[C@H]7n4ccc(=O)[nH]c4=O)O[C@H]6n4cc(C)c(N)nc4=O)O[C@H]5n4ccc(=O)[nH]c4=O)[C@@H](C)O[C@@H]2[C@@H]3O)c(=O)nc1N (stereo partly specified)
Activity (Mus musculus [2]): Toxic | Activity (Mus musculus [3]): Toxic | Activity (Mus musculus [4]): Toxic | Activity (Mus musculus [5]): Toxic | Activity (Mus musculus [6]): Toxic | Activity (Mus musculus [7]): Toxic | ED50 (Mus musculus [9]): 13 mg/kg | Activity (Mus musculus [10]): Active | Activity (Mus musculus [11]): Toxic | Activity (Mus musculus [13]): Toxic
